Measured values taken from ChEMBL document CHEMBL3596134 (J Med Chem, 2015).

Tests used:
[1] = Oral bioavailability in guinea pig at 30 mg/kg; assay type: ADME, organism-based, Cavia porcellus; conditions: in vivo
[2] = Oral bioavailability in guinea pig at 10 mg/kg; assay type: ADME, organism-based, Cavia porcellus; conditions: in vivo
Procedure, shortened: (§1)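 Single iv and oral dosing in rat, guinea pig or dog; iv and po given as solutions in wellsolve/H2O 1/9 with NaOH (2 equiv). Animals fasted before oral dosing; noncrossover design, n = 3. Plasma protein-precipitated with acetonitrile/ethanol (70/30) and assayed by HPLC/MS/MS with negative-ion ionization. Noncompartmental analysis; F from mean po AUC over mean iv AUC.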

[3] = Oral bioavailability in rat at 10 mg/kg; assay type: ADME, organism-based; conditions: in vivo; procedure, shortened: as §1
[4] = Half life in rat at 1 mg/kg, iv; assay type: ADME, organism-based; conditions: in vivo; procedure, shortened: as §1
[5] = Half life in guinea pig at 1 mg/kg, iv; assay type: ADME, organism-based, Cavia porcellus; conditions: in vivo; procedure, shortened: as §1
[6] = Half life in dog at 1 mg/kg, iv; assay type: ADME, organism-based, Canis lupus familiaris; conditions: in vivo; procedure, shortened: as §1
[7] = Clearance in rat at 1 mg/kg, iv; assay type: ADME, organism-based; conditions: in vivo; procedure, shortened: as §1
[8] = Clearance in guinea pig at 1 mg/kg, iv; assay type: ADME, organism-based, Cavia porcellus; conditions: in vivo; procedure, shortened: as §1
[9] = Clearance in dog at 1 mg/kg, iv; assay type: ADME, organism-based, Canis lupus familiaris; conditions: in vivo; procedure, shortened: as §1
[10] = Volume of distribution at steady state in rat at 1 mg/kg, iv and 3 mg/kg, po; assay type: ADME, organism-based; conditions: in vivo, read-out: Vdss
Procedure, shortened: (§2)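 Single iv and oral doses were given as solutions in wellsolve/H2O 1/9 with 2 equiv NaOH. Animals were fasted before oral dosing, in a noncrossover design with n = 3. Plasma was protein-precipitated with acetonitrile/ethanol 70/30 and analysed by HPLC/MS/MS (negative-ion Turbo IonSpray). Parameters were derived by noncompartmental analysis and reported as mean ± SD.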

[11] = Volume of distribution at steady state in guinea pig at 1 mg/kg, iv and 10 mg/kg, po; assay type: ADME, organism-based, Cavia porcellus; conditions: in vivo, read-out: Vdss
[12] = Volume of distribution at steady state in dog at 1 mg/kg, iv and 1 mg/kg, po; assay type: ADME, organism-based, Canis lupus familiaris; conditions: in vivo, read-out: Vdss; procedure, shortened: as §2
[13] = AUC in rat at 3 mg/kg, po; assay type: ADME, organism-based; conditions: in vivo; procedure, shortened: as §1
[14] = AUC in guinea pig at 10 mg/kg, po; assay type: ADME, organism-based, Cavia porcellus; conditions: in vivo; procedure, shortened: as §1
[15] = (§3) AUC in dog at 1 mg/kg, po; assay type: ADME, organism-based, Canis lupus familiaris; conditions: in vivo; procedure, shortened: as §1
[16] = Oral bioavailability in rat at 3 mg/kg; assay type: ADME, organism-based; conditions: in vivo; procedure, shortened: as §1
[17] = Oral bioavailability in dog at 1 mg/kg; assay type: ADME, organism-based, Canis lupus familiaris; conditions: in vivo; procedure, shortened: as §1
[18] = Drug uptake in lung of guinea pig measured over 24 hrs; assay type: ADME, tissue-based, Cavia porcellus; conditions: read-out: Drug uptake
Procedure, shortened: (§4)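 Lungs homogenized in saline; homogenate digested in 2 mol/L NaOH at 60 °C for 3 h, then diluted 50-fold in PBS. Protein measured by BCA. Compound measured by negative-ion HPLC/MS/MS after ethanol precipitation and expressed as ng/g protein. Plasma and lung values given as mean with SD, n = 4.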

[19] = Plasma concentration in guinea pig measured over 24 hrs; assay type: ADME, Cavia porcellus; procedure, shortened: as §4
[20] = Ratio of drug level in lung to plasma in guinea pig measured over 24 hrs; assay type: ADME, Cavia porcellus; conditions: lung and plasma
Procedure, shortened: (§5)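 Guinea pigs were dosed orally. Lungs were homogenized in saline, digested in 2 mol/L NaOH at 60 °C for 3 h, diluted 50-fold in PBS, and assayed for protein by BCA. Drug in lung was quantified by HPLC/MS/MS (negative-ion) after ethanol precipitation and expressed as ng/g protein. Plasma was assayed after acetonitrile/ethanol precipitation. Kp is the lung:plasma concentration ratio.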

[21] = Stability of the compound in ambient light; assay type: physicochemical
[22] = AUC in guinea pig at 0.2 mg/kg, iv and 1 mg/kg, po administered as cassette dosing; assay type: ADME, organism-based, Cavia porcellus; conditions: in vivo
[23] = Oral bioavailability in guinea pig at 1 mg/kg administered as cassette dosing; assay type: ADME, organism-based, Cavia porcellus; conditions: in vivo
Procedure, shortened: (§6)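 Guinea pig cassette dosing of five compounds per solution, 0.2 mg/kg iv and 1 mg/kg po. Vehicle wellsolve/H2O 5/95 with NaOH (1.2 equiv). Animals fasted before oral dosing; noncrossover design, n = 3. Plasma protein-precipitated with acetonitrile/ethanol (70/30) and assayed by negative-ion HPLC/MS/MS. Noncompartmental analysis; F from mean AUCs.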

[24] = Stability of the compound in H2SO4/DME/H2O at 50 degC measured for 24 hrs; assay type: physicochemical
Procedure, shortened: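 Compound was held in 1 mol/L H2SO4 in DME/H2O at 50 °C for 24 h and checked for degradation.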

[25] = Stability of the compound in NaOH/DME/EtOH/H2O at 50 degC measured for 24 hrs; assay type: physicochemical
Procedure, shortened: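 Compound was held in 1 mol/L NaOH in DME/EtOH/H2O at 50 °C for 24 h and checked for degradation.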

Canis familiaris [26] = test: as §3; assay type: ADME, organism-based, Canis lupus familiaris; conditions: in vivo; procedure, shortened: as §1
[27] = Half life in guinea pig at 0.2 mg/kg, iv administered as cassette dosing; assay type: ADME, organism-based, Cavia porcellus; conditions: in vivo; procedure, shortened: as §6
[28] = Clearance in rat at 1 mg/kg, iv and 1 mg/kg, po; assay type: ADME, organism-based; conditions: in vivo; procedure, shortened: as §1
[29] = Clearance in rat at 0.2 mg/kg, iv and 1 mg/kg, po administered as cassette dosing; assay type: ADME, organism-based; conditions: in vivo
[30] = Volume of distribution at steady state in rat at 1 mg/kg, iv and 1 mg/kg, po; assay type: ADME, organism-based; conditions: in vivo, read-out: Vdss; procedure, shortened: as §2
[31] = Volume of distribution at steady state in rat at 0.2 mg/kg, iv and 1 mg/kg, po administered as cassette dosing; assay type: ADME, organism-based; conditions: in vivo, read-out: Vdss
[32] = Cmax in rat at 1 mg/kg, po; assay type: ADME, organism-based; set-up: dose 1 mg/kg, route oral; conditions: in vivo; procedure, shortened: as §1
[33] = Cmax in guinea pig at 1 mg/kg, po administered as cassette dosing; assay type: ADME, organism-based, Cavia porcellus; set-up: dose 1 mg/kg, route oral; conditions: in vivo; procedure, shortened: as §6
[34] = Cmax in dog at 1 mg/kg, po; assay type: ADME, organism-based, Canis lupus familiaris; set-up: dose 1 mg/kg, route oral; conditions: in vivo; procedure, shortened: as §1
[35] = AUC in rat at 1 mg/kg, po; assay type: ADME, organism-based; conditions: in vivo; procedure, shortened: as §1
[36] = AUC in guinea pig at 1 mg/kg, po administered as cassette dosing; assay type: ADME, organism-based, Cavia porcellus; conditions: in vivo
[37] = Oral bioavailability in rat at 1 mg/kg; assay type: ADME, organism-based; conditions: in vivo; procedure, shortened: as §1
Canis familiaris [38] = test: Oral bioavailability in dog at 1 mg/kg administered as cassette dosing; assay type: ADME, organism-based, Canis lupus familiaris; conditions: in vivo
[39] = Plasma concentration in guinea pig at 0.3 mg/kg, po measured over 7 days; assay type: ADME, organism-based, Cavia porcellus; procedure, shortened: as §4
[40] = Plasma concentration in guinea pig at 3 mg/kg, po measured over 7 days; assay type: ADME, organism-based, Cavia porcellus; procedure, shortened: as §4
[41] = Drug uptake in lung of guinea pig at 0.3 mg/kg, po measured over 7 days; assay type: ADME, organism-based, Cavia porcellus; conditions: read-out: Drug uptake; procedure, shortened: as §4
[42] = Drug uptake in lung of guinea pig at 3 mg/kg, po measured over 7 days; assay type: ADME, organism-based, Cavia porcellus; conditions: read-out: Drug uptake; procedure, shortened: as §4
[43] = Ratio of drug level in lung to plasma in guinea pig at 3 mg/kg, po measured over 7 days; assay type: ADME, organism-based, Cavia porcellus; conditions: lung and plasma; procedure, shortened: as §5
[44] = Ratio of drug level in lung to plasma in guinea pig at 0.3 mg/kg, po measured over 7 days; assay type: ADME, organism-based, Cavia porcellus; conditions: lung and plasma; procedure, shortened: as §5

SMILES: O=C(O)CCCN1CC(C(=O)O)Oc2c(NC(=O)c3ccc(OCCCCc4ccccc4)cc3)cccc21 (stereo not drawn)
- bioavailability [1]: 2.8%

SMILES: O=C(O)CCCn1cc(CC(=O)O)c2c(/C=C/c3ccc(OCCCCOc4ccccc4)cc3)cccc21
- bioavailability [2]: 26%

SMILES: O=C(O)CCCc1cn(CC(=O)O)c2c(/C=C/c3ccc(OCCCCOc4ccccc4)cc3)cccc12
- bioavailability [2]: 12%
- bioavailability [3]: 66%

SMILES: Cc1c(Cl)cccc1CCCCOc1ccc(/C=C/c2cccc3c(CCCC(=O)O)c(C)n(CC(=O)O)c23)cc1
- bioavailability [2]: 11%
- half-life [4]: 8.9 h
- half-life [5]: 5.3 h
- half-life [6]: 4.7 h
- clearance [7]: 1.1 mL/min/kg
- clearance [8]: 1.8 mL/min/kg
- clearance [9]: 5.5 mL/min/kg
- Vd [10]: 0.3 L/kg
- Vd [11]: 0.23 L/kg
- Vd [12]: 0.38 L/kg
- AUC [13]: 39000 ng·h/mL
- AUC [14]: 10000 ng·h/mL
- AUC [15]: 650 ng·h/mL
- bioavailability [16]: 56%
- bioavailability [17]: 21%
- concentration at 24 h [18]: 253 ng/g
- concentration at 24 h [19]: 16 ng/mL
- Kp at 24 h [20]: 15
- Stability [21]: Unstable

SMILES: Cc1c(Cl)cccc1CCCCOc1ccc(C#Cc2cccc3c(CCCC(=O)O)c(C)n(CCCC(=O)O)c23)cc1
- AUC [22]: 10500 ng·h/mL
- bioavailability [23]: 66%
- Stability [24]: Stable
- Stability [25]: Stable
- Stability [21]: Stable

SMILES: Cc1c(Cl)cccc1CCCCOc1ccc(C#Cc2ccc(F)c3c(CCCC(=O)O)c(C)n(CCCC(=O)O)c23)cc1
- AUC [22]: 3400 ng·h/mL
- bioavailability [23]: 52%

SMILES: Cc1c(F)cccc1CCCCOc1ccc(C#Cc2ccc(F)c3c(CCCC(=O)O)c(C)n(CCCC(=O)O)c23)cc1
- half-life [4]: 9.6 h
- half-life [6]: 7.6 h
- Vd [12]: 0.14 L/kg
- AUC (Canis familiaris [26]): 28200 ng·h/mL
- bioavailability [23]: 56%
- half-life [27]: 7.1 h
- clearance [28]: 0.68 mL/min/kg
- clearance [29]: 1.1 mL/min/kg
- Vd [30]: 0.24 L/kg
- Vd [31]: 0.31 L/kg
- Cmax [32]: 1190 ng/mL
- Cmax [33]: 1010 ng/mL
- Cmax [34]: 3690 ng/mL
- AUC [35]: 9330 ng·h/mL
- AUC [36]: 8510 ng·h/mL
- bioavailability [37]: 35%
- F (Canis familiaris [38]): 51%
- concentration at 168 h [39]: 8.7 ng/mL
- concentration at 168 h [40]: 83 ng/mL
- concentration at 168 h [41]: 267 ng/g
- concentration at 168 h [42]: 573 ng/g
- Kp at 168 h [43]: 8
- Kp at 168 h [44]: 30
